Assay [1] deals with T47D. Nature of the assay: Inhibition of PR-A mRNA gene expression in human T47D cells at 100 nM by syber green assay. Format: functional. Summed up:
(§1)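 T47D cells plated at 80,000/well without antibiotics two days before Oligofectamine transfection with agRNA duplex (25 or 100 nM final); medium changed at 24 h, harvest day 5 unless stated otherwise. TRIzol total RNA; PR mRNA by real-time PCR with SYBR Green: 50 °C 2 min, 95 °C 10 min, 40 cycles 95 °C 15 s/60 °C 1 min.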

Assay [2] has as its system T47D. Description: Inhibition of PR-A gene expression in human T47D cells at 25 nM by syber green assay. Type of assay: functional. Summed up: as §1
For assay [3], the system named is T47D. Nature of the assay: Inhibition of PR-A gene expression in human T47D cells at 25 nM by syber green assay in presence of 10 nM estradiol. Format: functional, cell-based.
The test system of assay [4] is T47D. Nature of the assay: Inhibition of PR-B gene expression in human T47D cells at 25 nM by syber green assay. Format: functional. Summed up: as §1
The subject of assay [5] is T47D. Description: Inhibition of PR-B mRNA gene expression in human T47D cells at 100 nM by syber green assay. Type of assay: functional. A digest of the protocol: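 T47D cells in RPMI-1640 with 10% FBS, NEAA, insulin, 37 °C, 5% CO2. Plated two days before transfection without antibiotics. Oligofectamine-mediated duplex RNA transfection at 100 nM final, medium changed at 24 h, harvest five days post-transfection. Total RNA extracted with TRIzol. hPR mRNA quantified by SYBR Green qPCR: 50 °C 2 min, 95 °C 10 min, then 40 cycles of 95 °C 15 s / 60 °C 1 min.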

Assay [6] relates to T47D. Nature of the assay: Inhibition of PR-B gene expression in human T47D cells at 25 nM by syber green assay in presence of 10 nM estradiol. Format: functional, cell-based.

Active and inactive are the calls of the source. The rule behind the calls is not given here.

The term inhibition denotes the share of the control response that was lost under treatment.

As to `Cc1cn(CC(=O)N(CCNC(=O)CN(CCNC(=O)CN(CCNC(=O)CN(CCNC(=O)CN(CCNC(=O)CN(CCNC(=O)CN(CCNC(=O)CN(CCNC(=O)CN(CCNC(=O)CN(CCNC(=O)CN(CCNC(=O)CN(CCNC(=O)CN(CCNC(=O)CN(CCNC(=O)CN(CCNC(=O)CN(CCNC(=O)CN(CCNC(=O)CN(CCNC(=O)CN(CCNC(=O)CN(CCNC(=O)CN)C(=O)Cn2cnc3c(N)ncnc32)C(=O)Cn2cnc3c(=O)[nH]c(N)nc32)C(=O)Cn2ccc(N)nc2=O)C(=O)Cn2ccc(=O)[nH]c2=O)C(=O)Cn2cnc3c(=O)[nH]c(N)nc32)C(=O)Cn2ccc(=O)[nH]c2=O)C(=O)Cn2ccc(N)nc2=O)C(=O)Cn2ccc(=O)[nH]c2=O)C(=O)Cn2cnc3c(=O)[nH]c(N)nc32)C(=O)Cn2cnc3c(=O)[nH]c(N)nc32)C(=O)Cn2ccc(N)nc2=O)C(=O)Cn2ccc(N)nc2=O)C(=O)Cn2cnc3c(N)ncnc32)C(=O)Cn2cnc3c(=O)[nH]c(N)nc32)C(=O)Cn2ccc(=O)[nH]c2=O)C(=O)Cn2ccc(N)nc2=O)C(=O)Cn2ccc(N)nc2=O)C(=O)Cn2cnc3c(N)ncnc32)C(=O)Cn2ccc(N)nc2=O)CC(=O)NCCN(CC(=O)NCC(=O)O)C(=O)Cn2cc(C)c(=O)[nH]c2=O)c(=O)[nH]c1=O`, the results for the inhibition at 0.1 µM in assay [1] and in assay [5] were 63% and 87%, respectively. Also, the inhibition at 0.025 µM in assay [2] came out at 34%; in assay [4], 40%. For the same compound, the inhibition entry in assay [3] and in assay [6] was “Active” in each case.
For the compound `Cc1cn(CC(=O)N(CCNC(=O)CN(CCNC(=O)CN(CCNC(=O)CN(CCNC(=O)CN(CCNC(=O)CN(CCNC(=O)CN(CCNC(=O)CN(CCNC(=O)CN(CCNC(=O)CN(CCNC(=O)CN(CCNC(=O)CN(CCNC(=O)CN(CCNC(=O)CN(CCNC(=O)CN(CCNC(=O)CN(CCNC(=O)CN(CCNC(=O)CN(CCNC(=O)CN(CCNC(=O)CN(CCNC(=O)CN)C(=O)Cn2ccc(N)nc2=O)C(=O)Cn2ccc(=O)[nH]c2=O)C(=O)Cn2cnc3c(=O)[nH]c(N)nc32)C(=O)Cn2ccc(=O)[nH]c2=O)C(=O)Cn2ccc(N)nc2=O)C(=O)Cn2ccc(=O)[nH]c2=O)C(=O)Cn2cnc3c(=O)[nH]c(N)nc32)C(=O)Cn2cnc3c(=O)[nH]c(N)nc32)C(=O)Cn2ccc(N)nc2=O)C(=O)Cn2ccc(N)nc2=O)C(=O)Cn2cnc3c(N)ncnc32)C(=O)Cn2cnc3c(=O)[nH]c(N)nc32)C(=O)Cn2ccc(=O)[nH]c2=O)C(=O)Cn2ccc(N)nc2=O)C(=O)Cn2ccc(N)nc2=O)C(=O)Cn2cnc3c(N)ncnc32)C(=O)Cn2ccc(N)nc2=O)C(=O)Cn2cnc3c(N)ncnc32)C(=O)Cn2cnc3c(=O)[nH]c(N)nc32)CC(=O)NCCN(CC(=O)NCC(=O)O)C(=O)Cn2cc(C)c(=O)[nH]c2=O)c(=O)[nH]c1=O`, the inhibition at 0.1 µM amounted to 99% in assay [1] and 100% in assay [5]. In addition, the inhibition at 0.025 µM amounted to 50% in assay [2] and 55% in assay [4]. Moreover, the inhibition result in assay [3] and in assay [6] was “Active” each time.
Consider `Cc1cn(CC(=O)N(CCNC(=O)CN(CCNC(=O)CN(CCNC(=O)CN(CCNC(=O)CN(CCNC(=O)CN(CCNC(=O)CN(CCNC(=O)CN(CCNC(=O)CN(CCNC(=O)CN(CCNC(=O)CN(CCNC(=O)CN(CCNC(=O)CN(CCNC(=O)CN(CCNC(=O)CN(CCNC(=O)CN(CCNC(=O)CN(CCNC(=O)CN(CCNC(=O)CN(CCNC(=O)CN(CCNC(=O)CN)C(=O)Cn2cnc3c(=O)[nH]c(N)nc32)C(=O)Cn2ccc(N)nc2=O)C(=O)Cn2ccc(=O)[nH]c2=O)C(=O)Cn2cnc3c(=O)[nH]c(N)nc32)C(=O)Cn2ccc(N)nc2=O)C(=O)Cn2ccc(N)nc2=O)C(=O)Cn2ccc(=O)[nH]c2=O)C(=O)Cn2cnc3c(=O)[nH]c(N)nc32)C(=O)Cn2cnc3c(=O)[nH]c(N)nc32)C(=O)Cn2ccc(N)nc2=O)C(=O)Cn2ccc(N)nc2=O)C(=O)Cn2cnc3c(N)ncnc32)C(=O)Cn2cnc3c(=O)[nH]c(N)nc32)C(=O)Cn2ccc(=O)[nH]c2=O)C(=O)Cn2ccc(N)nc2=O)C(=O)Cn2ccc(N)nc2=O)C(=O)Cn2cnc3c(N)ncnc32)C(=O)Cn2ccc(N)nc2=O)C(=O)Cn2cnc3c(N)ncnc32)CC(=O)NCCN(CC(=O)NCC(=O)O)C(=O)Cn2cc(C)c(=O)[nH]c2=O)c(=O)[nH]c1=O`, for which the inhibition at 0.1 µM in assay [1] is below 20%; in assay [5], 28%. Besides, the inhibition at 0.025 µM in assay [2] and in assay [4] was below 20% in each case. Besides, the inhibition result in assay [3] and in assay [6] was “Active” each time.
Regarding `Cc1cn(CC(=O)N(CCNC(=O)CN(CCNC(=O)CN(CCNC(=O)CN(CCNC(=O)CN(CCNC(=O)CN(CCNC(=O)CN(CCNC(=O)CN(CCNC(=O)CN(CCNC(=O)CN(CCNC(=O)CN(CCNC(=O)CN(CCNC(=O)CN(CCNC(=O)CN(CCNC(=O)CN(CCNC(=O)CN(CCNC(=O)CN(CCNC(=O)CN(CCNC(=O)CN(CCNC(=O)CN(CCNC(=O)CN)C(=O)Cn2cnc3c(N)ncnc32)C(=O)Cn2cnc3c(N)ncnc32)C(=O)Cn2cnc3c(N)ncnc32)C(=O)Cn2cnc3c(=O)[nH]c(N)nc32)C(=O)Cn2ccc(N)nc2=O)C(=O)Cn2ccc(=O)[nH]c2=O)C(=O)Cn2cnc3c(=O)[nH]c(N)nc32)C(=O)Cn2ccc(=O)[nH]c2=O)C(=O)Cn2ccc(N)nc2=O)C(=O)Cn2ccc(=O)[nH]c2=O)C(=O)Cn2cnc3c(=O)[nH]c(N)nc32)C(=O)Cn2cnc3c(=O)[nH]c(N)nc32)C(=O)Cn2ccc(N)nc2=O)C(=O)Cn2ccc(N)nc2=O)C(=O)Cn2cnc3c(N)ncnc32)C(=O)Cn2cnc3c(=O)[nH]c(N)nc32)C(=O)Cn2ccc(=O)[nH]c2=O)C(=O)Cn2ccc(N)nc2=O)C(=O)Cn2ccc(N)nc2=O)CC(=O)NCCN(CC(=O)NCC(=O)O)C(=O)Cn2cc(C)c(=O)[nH]c2=O)c(=O)[nH]c1=O`, the inhibition at 0.1 µM in assay [1] and in assay [5] was below 20% in each case. Also, the inhibition at 0.025 µM in assay [2] and in assay [4] was below 20% each time. The inhibition entry in assay [3] and in assay [6] was “Active” in each case.
Regarding `Cc1cn(CC(=O)N(CCNC(=O)CN(CCNC(=O)CN(CCNC(=O)CN(CCNC(=O)CN(CCNC(=O)CN(CCNC(=O)CN(CCNC(=O)CN(CCNC(=O)CN(CCNC(=O)CN(CCNC(=O)CN(CCNC(=O)CN(CCNC(=O)CN(CCNC(=O)CN(CCNC(=O)CN(CCNC(=O)CN(CCNC(=O)CN(CCNC(=O)CN(CCNC(=O)CN(CCNC(=O)CN(CCNC(=O)CN)C(=O)Cn2cnc3c(N)ncnc32)C(=O)Cn2cnc3c(=O)[nH]c(N)nc32)C(=O)Cn2cnc3c(=O)[nH]c(N)nc32)C(=O)Cn2cnc3c(N)ncnc32)C(=O)Cn2cnc3c(=O)[nH]c(N)nc32)C(=O)Cn2cnc3c(=O)[nH]c(N)nc32)C(=O)Cn2ccc(N)nc2=O)C(=O)Cn2cnc3c(=O)[nH]c(N)nc32)C(=O)Cn2ccc(=O)[nH]c2=O)C(=O)Cn2ccc(=O)[nH]c2=O)C(=O)Cn2cnc3c(=O)[nH]c(N)nc32)C(=O)Cn2ccc(=O)[nH]c2=O)C(=O)Cn2ccc(=O)[nH]c2=O)C(=O)Cn2cnc3c(N)ncnc32)C(=O)Cn2cnc3c(=O)[nH]c(N)nc32)C(=O)Cn2cnc3c(N)ncnc32)C(=O)Cn2cnc3c(N)ncnc32)C(=O)Cn2cnc3c(N)ncnc32)C(=O)Cn2cnc3c(=O)[nH]c(N)nc32)CC(=O)NCCN(CC(=O)NCC(=O)O)C(=O)Cn2cc(C)c(=O)[nH]c2=O)c(=O)[nH]c1=O`, the inhibition at 0.1 µM was 52% in assay [1] and 68% in assay [5]. The figures for the inhibition at 0.025 µM in assay [2] and in assay [4] were below 20% and 34%, respectively. Also, the inhibition result in assay [3] and in assay [6] was “Active” throughout.
In the case of `Cc1cn(CC(=O)N(CCNC(=O)CN(CCNC(=O)CN(CCNC(=O)CN(CCNC(=O)CN(CCNC(=O)CN(CCNC(=O)CN(CCNC(=O)CN(CCNC(=O)CN(CCNC(=O)CN(CCNC(=O)CN(CCNC(=O)CN(CCNC(=O)CN(CCNC(=O)CN(CCNC(=O)CN(CCNC(=O)CN(CCNC(=O)CN(CCNC(=O)CN(CCNC(=O)CN(CCNC(=O)CN(CCNC(=O)CN(CCNC(=O)CN)C(=O)Cn2cnc3c(=O)[nH]c(N)nc32)C(=O)Cn2ccc(=O)[nH]c2=O)C(=O)Cn2ccc(N)nc2=O)C(=O)Cn2ccc(=O)[nH]c2=O)C(=O)Cn2cnc3c(=O)[nH]c(N)nc32)C(=O)Cn2cnc3c(=O)[nH]c(N)nc32)C(=O)Cn2ccc(N)nc2=O)C(=O)Cn2ccc(N)nc2=O)C(=O)Cn2cnc3c(N)ncnc32)C(=O)Cn2cnc3c(=O)[nH]c(N)nc32)C(=O)Cn2ccc(=O)[nH]c2=O)C(=O)Cn2ccc(N)nc2=O)C(=O)Cn2ccc(N)nc2=O)C(=O)Cn2cnc3c(N)ncnc32)C(=O)Cn2ccc(N)nc2=O)C(=O)Cn2cnc3c(N)ncnc32)C(=O)Cn2cnc3c(=O)[nH]c(N)nc32)C(=O)Cn2ccc(N)nc2=O)C(=O)Cn2ccc(=O)[nH]c2=O)C(=O)Cn2cc(C)c(=O)[nH]c2=O)CC(=O)O)c(=O)[nH]c1=O`, the inhibition at 0.1 µM was determined as 67% in assay [1] and 88% in assay [5]. For the same compound, the inhibition at 0.025 µM was 67% in assay [2] and 73% in assay [4]. The inhibition result in assay [3] and in assay [6] was “Active” throughout.

Source of the values: ChEMBL document CHEMBL1250442, “Inhibiting gene expression at transcription start sites in chromosomal DNA with antigene RNAs” (Nat Chem Biol, 2005).
